# Assay results taken from publication PMC3902791 (Molecular imaging and biology : MIB : the official …, 2012).
# “Also recorded” adds a separate entry of the source.
# Key:
# [1] = assay type: in vivo, rhesus macaques
# Procedure, shortened: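 Six rhesus macaques (3 female, 3 male), fasted overnight, under isoflurane anaesthesia, received test compound i.v. at 165.4 ± 28.5 MBq (21.8±5.9 MBq/kg) in 5 mL over 2 min. Venous samples (0.5 mL) were taken from the second saphenous cannula at 10, 20, 40, 60, 90 s and 2–180 min. Radioactivity in whole blood and plasma was gamma-counted and expressed as %ID/mL.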
# [2] = Dynamic and whole-body PET imaging of pharmacokinetics and biodistribution; assay type: in vivo, rhesus macaques
# Procedure, shortened: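 ECAT HR+ scanner; 10-min transmission scan, then i.v. radiotracer (165.4 ± 28.5 MBq). Lower thorax to upper abdomen was imaged dynamically for 0–30 min in 2D mode, 29 frames (20×15 s, 5×1 min, 4×5 min). Three whole-body static scans followed at 40, 100 and 170 min (3-min transmission, 5-min emission, 4–5 beds). OSEM reconstruction with attenuation, scatter, random and dead-time correction. 3D VOIs gave organ %ID/g time–activity curves.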
# rhesus macaques [3] = assay: ECG monitoring for acute toxicity during PET imaging; assay type: in vivo
# Procedure, shortened: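 Animals were anaesthetised (atropine 0.04 mg/kg i.m.; telazole or ketamine i.m.; isoflurane 1.0–3.0% in oxygen), intubated, mechanically ventilated and kept at 37±0.8°C. ECG, blood pressure, pulse oximetry and respiration rate were monitored throughout the imaging study after i.v. radiotracer.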
# rhesus macaques [4] = assay: Hematology and blood chemistry before and after PET imaging; assay type: in vivo
smiles,measurement,setting,value
"O=C(O)C[18F] [^18F-FACE, ^18F-fluoroacetate]","blood clearance half-time, fast phase","[1]; i.v., bi-exponential, fast phase between 3 and 18 min",4 min
same,"blood clearance half-time, slow phase","[1]; i.v., bi-exponential, slow phase until 180 min",250 min
same,partition of radioactivity in the blood: plasma,[1]; stable throughout the study,70%
same,partition of radioactivity in the blood: red blood cells,[1]; stable throughout the study,30%
same,accumulation in the myocardium,[2]; PET,Some accumulation
same,accumulation or retention in the brain,[2]; PET,No significant accumulation or retention
same,uptake of radioactivity (free ^18F-fluoride) in bones / skeletal structures,"[2]; PET, over 2 to 3 h post-injection",insignificant; also recorded: limited
same,radioactivity concentration in liver,[2]; at 5 min,0.040 % ID/g
same,level of radioactivity in the blood,[2]; within 5 min after i.v. injection,0.040±0.02 % ID/g
same,"changes in ECG (cardiac rhythm, electrical activity)",rhesus macaques [3]; administration to 180 min post-injection,None of the animals injected with ^18F-FACE demonstrated any significant changes in cardiac rhythm or electrical activity patterns; also recorded: no significant changes to the ECG
same,ECG PR,rhesus macaques [3]; time 1 min,0.11 ± 0.01 s
same,ECG QRS,rhesus macaques [3]; time 1 min,0.05 ± 0.01 s
same,ECG QT,rhesus macaques [3]; time 1 min,0.35 ± 0.04 s
same,ECG ST,rhesus macaques [3]; time 1 min,0.80 ± 0.45 s
same,ECG p,rhesus macaques [3]; time 1 min,0.04 ± 0.01 s
same,Heart rate,rhesus macaques [3]; time 1 min,88±8 per minute
same,ECG PR,rhesus macaques [3]; time 2 min,0.11 ± 0.01 s
same,ECG QRS,rhesus macaques [3]; time 2 min,0.04 ± 0.00 s
same,ECG QT,rhesus macaques [3]; time 2 min,0.34 ± 0.05 s
same,ECG ST,rhesus macaques [3]; time 2 min,1.00 ± 0.50 s
same,ECG p,rhesus macaques [3]; time 2 min,0.04 ± 0.00 s
same,Heart rate,rhesus macaques [3]; time 2 min,88±8 per minute
same,ECG PR,rhesus macaques [3]; time 5 min,0.11 ± 0.02 s
same,ECG QRS,rhesus macaques [3]; time 5 min,0.04 ± 0.01 s
same,ECG QT,rhesus macaques [3]; time 5 min,0.35 ± 0.04 s
same,ECG ST,rhesus macaques [3]; time 5 min,0.95 ± 0.51 s
same,ECG p,rhesus macaques [3]; time 5 min,0.04 ± 0.01 s
same,Heart rate,rhesus macaques [3]; time 5 min,88±7 per minute
same,ECG PR,rhesus macaques [3]; time 16 min,0.10 ± 0.01 s
same,ECG QRS,rhesus macaques [3]; time 16 min,0.04 ± 0.00 s
same,ECG QT,rhesus macaques [3]; time 16 min,0.34 ± 0.04 s
same,ECG ST,rhesus macaques [3]; time 16 min,0.80 ± 0.41 s
same,ECG p,rhesus macaques [3]; time 16 min,0.05 ± 0.01 s
same,Heart rate,rhesus macaques [3]; time 16 min,87±6 per minute
same,ECG PR,rhesus macaques [3]; time 32 min,0.11 ± 0.01 s
same,ECG QRS,rhesus macaques [3]; time 32 min,0.04 ± 0.00 s
same,ECG QT,rhesus macaques [3]; time 32 min,0.34 ± 0.03 s
same,ECG ST,rhesus macaques [3]; time 32 min,0.60 ± 0.38 s
same,ECG p,rhesus macaques [3]; time 32 min,0.05 ± 0.01 s
same,Heart rate,rhesus macaques [3]; time 32 min,89±7 per minute
same,ECG PR,rhesus macaques [3]; time 60 min,0.11 ± 0.01 s
same,ECG QRS,rhesus macaques [3]; time 60 min,0.04 ± 0.01 s
same,ECG QT,rhesus macaques [3]; time 60 min,0.34 ± 0.04 s
same,ECG ST,rhesus macaques [3]; time 60 min,0.70 ± 0.54 s
same,ECG p,rhesus macaques [3]; time 60 min,0.04 ± 0.00 s
same,Heart rate,rhesus macaques [3]; time 60 min,89±7 per minute
same,ECG PR,rhesus macaques [3]; time 90 min,0.11 ± 0.01 s
same,ECG QRS,rhesus macaques [3]; time 90 min,0.04 ± 0.00 s
same,ECG QT,rhesus macaques [3]; time 90 min,0.34 ± 0.03 s
same,ECG ST,rhesus macaques [3]; time 90 min,0.70 ± 0.54 s
same,ECG p,rhesus macaques [3]; time 90 min,0.04 ± 0.01 s
same,Heart rate,rhesus macaques [3]; time 90 min,87±5 per minute
same,ECG PR,rhesus macaques [3]; time 120 min,0.11 ± 0.01 s
same,ECG QRS,rhesus macaques [3]; time 120 min,0.05 ± 0.01 s
same,ECG QT,rhesus macaques [3]; time 120 min,0.33 ± 0.03 s
same,ECG ST,rhesus macaques [3]; time 120 min,0.60 ± 0.38 s
same,ECG p,rhesus macaques [3]; time 120 min,0.04 ± 0.01 s
same,Heart rate,rhesus macaques [3]; time 120 min,88±3 per minute
same,ECG PR,rhesus macaques [3]; time 180 min,0.10 ± 0.01 s
same,ECG QRS,rhesus macaques [3]; time 180 min,0.04 ± 0.00 s
same,ECG QT,rhesus macaques [3]; time 180 min,0.34 ± 0.03 s
same,ECG ST,rhesus macaques [3]; time 180 min,0.85 ± 0.63 s
same,ECG p,rhesus macaques [3]; time 180 min,0.04 ± 0.01 s
same,Heart rate,rhesus macaques [3]; time 180 min,93±8 per minute
same,ALP,rhesus macaques [4]; After 1–3 months,134.0±58.2 IU/L
same,ALT,rhesus macaques [4]; After 1–3 months,30.5±8.5 IU/L
same,AST,rhesus macaques [4]; After 1–3 months,28.7±3.4 IU/L
same,Albumin,rhesus macaques [4]; After 1–3 months,3.4 ± 0.8 g/dL
same,BUN,rhesus macaques [4]; After 1–3 months,17.9 ± 4.9 mg/dL
same,Hb,rhesus macaques [4]; After 1–3 months,13.4 ± 0.4 g/dL
same,Hct,rhesus macaques [4]; After 1–3 months,42.4±2.0 %
same,Plt,rhesus macaques [4]; After 1–3 months,303.0±118.8 ×10^6/mL
same,RBC,rhesus macaques [4]; After 1–3 months,5.7±0.1 ×10^6/mL
same,Total bilirubin,rhesus macaques [4]; After 1–3 months,0.2 ± 0.1 mg/dL
same,Total protein,rhesus macaques [4]; After 1–3 months,6.1 ± 0.9 g/dL
same,WBC,rhesus macaques [4]; After 1–3 months,4.8±0.5 ×10^3/mL
same,ALP,rhesus macaques [4]; After imaging,169.4±61.3 IU/L
same,ALT,rhesus macaques [4]; After imaging,34.2±12.2 IU/L
same,AST,rhesus macaques [4]; After imaging,29.0±5.6 IU/L
same,Albumin,rhesus macaques [4]; After imaging,3.9 ± 0.8 g/dL
same,BUN,rhesus macaques [4]; After imaging,17.9 ± 4.6 mg/dL
same,Hb,rhesus macaques [4]; After imaging,13.1 ± 1.2 g/dL
same,Hct,rhesus macaques [4]; After imaging,41.4±2.5 %
same,Plt,rhesus macaques [4]; After imaging,328.1±54.2 ×10^6/mL
same,RBC,rhesus macaques [4]; After imaging,5.7±0.6 ×10^6/mL
same,Total bilirubin,rhesus macaques [4]; After imaging,0.3 ± 0.1 mg/dL
same,Total protein,rhesus macaques [4]; After imaging,7.0 ± 0.5 g/dL
same,WBC,rhesus macaques [4]; After imaging,6.8± 1.1 ×10^3/mL
same,"changes in CBC, blood chemistry, liver enzymes, renal function",rhesus macaques [4]; before vs after 3 h and 1–3 months,"no statistically significant changes; also recorded: no significant changes in CBC, liver enzymes, or renal function"
